From ChEMBL document CHEMBL1275294, “Synthesis and anticancer activity evaluation of 4-thiazolidinones containing benzothiazole moiety” (2010)
The source made the active and inactive calls. The calls are words filed in the database; no cut-off is given here.

What was measured:
SF-295 [1] = assay: Anticancer activity against human SF295 cells assessed as cell growth at 10 uM after 48 hrs by SRB assay; type: functional; conditions: SF-295, 48 h, read-out: Activity
Method in brief: (§1)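 NCI primary screen: compound added at a single concentration of 10^-5 M to the human tumor cell line panel, 48 h incubation, end-point by sulforhodamine B protein staining read spectrophotometrically. Result expressed as percent growth of treated cells relative to untreated control cells.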

NCI60 = assay: Anticancer activity against human NCI60 cells assessed as cell growth inhibition after 48 hrs by SRB assay; type: functional, cell-based
Method in brief: (§2)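 NCI full panel of about 60 human tumor cell lines, five 10-fold dilutions from 10^-4 to 10^-8 M, 48 h continuous exposure, SRB protein assay read spectrophotometrically. Percent growth from time-zero, untreated-control and treated absorbances. GI50 is the molar concentration giving 50% net growth inhibition, TGI total inhibition, LC50 50% net cell death. Mean graph midpoints include insensitive lines at the top concentration.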

[2] = Anticancer activity against human NCI60 cells assessed as cell growth at 10 uM after 48 hrs by SRB assay; type: functional; conditions: NCI60, 48 h, read-out: Activity; method in brief: as §1
SR = assay: Anticancer activity against human SR cells assessed as cell growth at 10 uM after 48 hrs by SRB assay; type: functional; conditions: read-out: Activity; method in brief: as §1
HL-60(TB) = assay: Growth inhibition of human HL-60(TB) cells after 48 hrs by SRB assay; type: functional; conditions: HL-60, 48 h
Method in brief: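 NCI 60-cell-line screen, five 10-fold dilutions of the compound, 48-h continuous drug exposure. Cell growth is measured with the sulforhodamine B protein stain and read spectrophotometrically against untreated controls and a time-zero plate (Tz). GI50 is the molar concentration giving 50% net growth inhibition. Values outside the tested range are reported as above or below the extreme concentration.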

RPMI-8226 [3] = assay: Growth inhibition of human RPMI8226 cells after 48 hrs by SRB assay; type: functional; conditions: RPMI-8226, 48 h; method in brief: as §2
NCI-H226 = assay: Growth inhibition of human NCI-H226 cells after 48 hrs by SRB assay; type: functional; conditions: NCI-H226, 48 h; method in brief: as §2
KM12 = assay: Growth inhibition of human KM12 cells after 48 hrs by SRB assay; type: functional; conditions: KM12, 48 h; method in brief: as §2
SW-620 = assay: Growth inhibition of human SW620 cells after 48 hrs by SRB assay; type: functional; conditions: SW-620, 48 h; method in brief: as §2
SNB-75 [4] = assay: Growth inhibition of human SNB75 cells after 48 hrs by SRB assay; type: functional; conditions: SNB-75, 48 h; method in brief: as §2
U-251 = assay: Growth inhibition of human U251 cells after 48 hrs by SRB assay; type: functional; conditions: U-251, 48 h; for TGI: read-out: pTGI (converted); method in brief: as §2
LOX IMVI = assay: Growth inhibition of human LOXIMVI cells after 48 hrs by SRB assay; type: functional; method in brief: as §2
SK-MEL-28 = assay: Growth inhibition of human SK-MEL-28 cells after 48 hrs by SRB assay; type: functional; conditions: SK-MEL-28, 48 h; method in brief: as §2
OVCAR-3 = assay: Growth inhibition of human OVCAR-3 cells after 48 hrs by SRB assay; type: functional; conditions: OVCAR-3, 48 h; method in brief: as §2
A498 = assay: Growth inhibition of human A498 cells after 48 hrs by SRB assay; type: functional; conditions: A498, 48 h; method in brief: as §2
DU-145 = assay: Growth inhibition of human DU145 cells after 48 hrs by SRB assay; type: functional; conditions: DU-145, 48 h; method in brief: as §2
BT-549 = assay: Growth inhibition of human BT549 cells after 48 hrs by SRB assay; type: functional; conditions: BT-549, 48 h; for TGI: read-out: pTGI (converted); method in brief: as §2
RXF 393 = assay: Anticancer activity against human RXF393 cells assessed as cell growth at 10 uM after 48 hrs by SRB assay; type: functional; conditions: RXF 393, 48 h, read-out: Activity; method in brief: as §1
UO-31 = assay: Anticancer activity against human UO31 cells assessed as cell growth at 10 uM after 48 hrs by SRB assay; type: functional; conditions: UO-31, 48 h, read-out: Activity; method in brief: as §1
RPMI-8226 [5] = assay: Anticancer activity against human RPMI8226 cells assessed as cell growth at 10 uM after 48 hrs by SRB assay; type: functional; conditions: RPMI-8226, 48 h, read-out: Activity; method in brief: as §1
HOP-92 [6] = assay: Anticancer activity against human HOP92 cells assessed as cell growth at 10 uM after 48 hrs by SRB assay; type: functional; conditions: HOP-92, 48 h, read-out: Activity; method in brief: as §1
SNB-75 [7] = assay: Anticancer activity against human SNB75 cells assessed as cell growth at 10 uM after 48 hrs by SRB assay; type: functional; conditions: SNB-75, 48 h, read-out: Activity; method in brief: as §1
HOP-92 [8] = assay: Growth inhibition of human HOP92 cells after 48 hrs by SRB assay; type: functional; conditions: HOP-92, 48 h; method in brief: as §2
NCI-H23 = assay: Growth inhibition of human NCI-H23 cells after 48 hrs by SRB assay; type: functional; conditions: NCI-H23, 48 h; method in brief: as §2
HCT-116 = assay: Growth inhibition of human HCT116 cells after 48 hrs by SRB assay; type: functional; conditions: HCT-116, 48 h; method in brief: as §2
SF-295 [9] = assay: Growth inhibition of human SF295 cells after 48 hrs by SRB assay; type: functional; conditions: SF-295, 48 h; method in brief: as §2
SF-539 = assay: Growth inhibition of human SF539 cells after 48 hrs by SRB assay; type: functional; conditions: SF-539, 48 h; method in brief: as §2
SNB-19 = assay: Growth inhibition of human SNB19 cells after 48 hrs by SRB assay; type: functional; conditions: SNB-19, 48 h; method in brief: as §2
UACC-62 = assay: Growth inhibition of human UACC62 cells after 48 hrs by SRB assay; type: functional; conditions: UACC-62, 48 h; method in brief: as §2
OVCAR-4 = assay: Growth inhibition of human OVCAR4 cells after 48 hrs by SRB assay; type: functional; conditions: OVCAR-4, 48 h; method in brief: as §2
[10] = Growth inhibition of human NCI-ADR-RES cells after 48 hrs by SRB assay; type: functional; method in brief: as §2
ACHN = assay: Growth inhibition of human ACHN cells after 48 hrs by SRB assay; type: functional; method in brief: as §2
PC-3 = assay: Growth inhibition of human PC3 cells after 48 hrs by SRB assay; type: functional; conditions: PC-3, 48 h; method in brief: as §2
MCF7 = assay: Growth inhibition of human MCF7 cells after 48 hrs by SRB assay; type: functional; conditions: MCF7, 48 h; method in brief: as §2
MDA-MB-435 = assay: Growth inhibition of human MDA-MB-435 cells after 48 hrs by SRB assay; type: functional; conditions: MDA-MB-435, 48 h; method in brief: as §2
T47D = assay: Growth inhibition of human T47D cells after 48 hrs by SRB assay; type: functional; method in brief: as §2

SMILES: CCN(CC)c1ccc(/C=C2\S/C(=N/c3nc4ccc(C)cc4s3)NC2=O)cc1
- growth at 10 µM (SF-295 [1]): 22.5%
- growth inhibition (GI) (NCI60): inactive
- growth at 10 µM [2]: 69%

SMILES: COc1ccc(NC(=O)COc2ccc(Cl)cc2/C=C2\SC(=S)N(Nc3nc4ccccc4s3)C2=O)cc1
- growth inhibition (GI) (NCI60): Active
- growth at 10 µM (SR): -71.5%
- growth at 10 µM [2]: 50.4%
- GI50 (HL-60(TB)): 2.29 µM
- TGI (HL-60(TB); read-out: pTGI (converted)): 6.92 µM
- GI50 (RPMI-8226 [3]): 5.37 µM
- TGI (RPMI-8226 [3]; read-out: pTGI (converted)): 12.9 µM
- GI50 (NCI-H226): 2.95 µM
- TGI (NCI-H226; read-out: pTGI (converted)): 6.92 µM
- GI50 (KM12): 2.24 µM
- TGI (KM12; read-out: pTGI (converted)): 4.9 µM
- GI50 (SW-620): 2.45 µM
- TGI (SW-620; read-out: pTGI (converted)): 6.31 µM
- GI50 (SNB-75 [4]): 1.58 µM
- TGI (SNB-75 [4]; read-out: pTGI (converted)): 9.55 µM
- GI50 (U-251): 2.95 µM
- TGI (U-251): 9.33 µM
- GI50 (LOX IMVI): 1.66 µM
- TGI (LOX IMVI; read-out: pTGI (converted)): 3.24 µM
- GI50 (SK-MEL-28): 2.19 µM
- TGI (SK-MEL-28; read-out: pTGI (converted)): 4.47 µM
- GI50 (OVCAR-3): 2 µM
- TGI (OVCAR-3; read-out: pTGI (converted)): 3.72 µM
- GI50 (A498): 2.57 µM
- TGI (A498; read-out: pTGI (converted)): 5.75 µM
- GI50 (DU-145): 2.09 µM
- TGI (DU-145; read-out: pTGI (converted)): 3.98 µM
- GI50 (BT-549): 3.02 µM
- TGI (BT-549): 8.91 µM

SMILES: COc1cc(/C=C2\SC(=S)N(Nc3nc4ccccc4s3)C2=O)ccc1O
- growth inhibition (GI) (NCI60): inactive
- growth at 10 µM (RXF 393): -0.71%
- growth at 10 µM [2]: 97.7%

SMILES: COc1ccc(/C=C2\S/C(=N/c3nc4ccc(C)cc4s3)NC2=O)cc1
- growth inhibition (GI) (NCI60): inactive
- growth at 10 µM (UO-31): 80.4%
- growth at 10 µM [2]: 106%

SMILES: CCOC(=O)c1ccc(NC(=O)COc2ccc(Cl)cc2/C=C2\SC(=S)N(Nc3nc4ccccc4s3)C2=O)cc1
- growth inhibition (GI) (NCI60): inactive
- growth at 10 µM (RPMI-8226 [5]): 20%
- growth at 10 µM [2]: 74.7%

SMILES: COc1ccc(NC(=O)COc2ccc(/C=C3\SC(=S)N(Nc4nc5ccccc5s4)C3=O)cc2OC)cc1
- growth inhibition (GI) (NCI60): inactive
- growth at 10 µM (UO-31): 78.6%
- growth at 10 µM [2]: 107%

SMILES: Cc1ccc2nc(/N=C3\NC(=O)/C(=C/c4ccc(Cl)cc4)S3)sc2c1
- growth at 10 µM (SF-295 [1]): 4.01%
- growth inhibition (GI) (NCI60): inactive
- growth at 10 µM [2]: 56.5%

SMILES: CCN(CC)c1ccc(/C=C2\SC(=S)N(Nc3nc4ccccc4s3)C2=O)cc1
- growth inhibition (GI) (NCI60): inactive
- growth at 10 µM (UO-31): 77.3%
- growth at 10 µM [2]: 98.5%

SMILES: Cc1ccc2nc(/N=C3\NC(=O)/C(=C/c4cc(Cl)ccc4OCC(N)=O)S3)sc2c1
- growth at 10 µM (HOP-92 [6]): 51.4%
- growth inhibition (GI) (NCI60): inactive
- growth at 10 µM [2]: 91.8%

SMILES: COc1ccc(NC(=O)COc2ccc(Cl)cc2/C=C2\S/C(=N/c3nc4ccc(C)cc4s3)NC2=O)cc1
- growth at 10 µM (SNB-75 [7]): -86.5%
- growth inhibition (GI) (NCI60): Active
- growth at 10 µM [2]: -36.9%
- GI50 (U-251): 5.01 µM
- TGI (U-251): 20 µM
- GI50 (BT-549): 6.03 µM
- TGI (BT-549): 27.5 µM
- GI50 (HOP-92 [8]): 0.457 µM
- TGI (HOP-92 [8]; read-out: pTGI (converted)): 10.2 µM
- GI50 (NCI-H23): 7.76 µM
- TGI (NCI-H23; read-out: pTGI (converted)): 25.1 µM
- GI50 (HCT-116): 4.57 µM
- TGI (HCT-116; read-out: pTGI (converted)): 34.7 µM
- GI50 (SF-295 [9]): 3.39 µM
- TGI (SF-295 [9]; read-out: pTGI (converted)): 15.5 µM
- GI50 (SF-539): 1.78 µM
- TGI (SF-539; read-out: pTGI (converted)): 3.63 µM
- GI50 (SNB-19): 5.5 µM
- TGI (SNB-19; read-out: pTGI (converted)): 25.1 µM
- GI50 (UACC-62): 5.37 µM
- TGI (UACC-62; read-out: pTGI (converted)): 39.8 µM
- GI50 (OVCAR-4): 6.03 µM
- TGI (OVCAR-4; read-out: pTGI): > 100 µM
- GI50 [10]: 6.76 µM
- TGI ([10]; read-out: pTGI): > 100 µM
- GI50 (ACHN): 6.46 µM
- TGI (ACHN; read-out: pTGI (converted)): 66.1 µM
- GI50 (PC-3): 4.9 µM
- TGI (PC-3; read-out: pTGI): > 100 µM
- GI50 (MCF7): 4.27 µM
- TGI (MCF7; read-out: pTGI): > 100 µM
- GI50 (MDA-MB-435): 10 µM
- TGI (MDA-MB-435; read-out: pTGI (converted)): 34.7 µM
- GI50 (T47D): 4.79 µM
- TGI (T47D; read-out: pTGI): > 100 µM
